Consider one molecule from ChEMBL document CHEMBL4118054, “Tamarixetin 3-O-β-d-Glucopyranoside from Azadirachta indica Leaves: Gastroprotective Role through Inhibition of Matrix Metalloproteinase-9 Activity in Mice” (J Nat Prod, 2017).

Activity calls are given as the source filed them. The rule behind the calls is not given here.

Data set [1] concerns Mus musculus. Description: Antiulcerogenic activity in indomethacin-induced gastric ulceration Balb/c mouse model assessed as decrease in visible gastric hemorrhagic lesions in fundic stomach administered orally 30 mins prior to indomethacin challenge measured after 4 hrs. Format: functional, organism-based.
The target in data set [2] is T1, Matrix metalloproteinase-9 (Homo sapiens, UniProt P14780). Description: Inhibition of recombinant human full length MMP9 preincubated for 1 hr followed by gelatin addition measured after 18 hrs by SDS-PAGE analysis. In short, it runs like this:
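Full-length recombinant human MMP-9 (~5 μg) incubated 1 h at room temperature with 0−500 μM test agent, then run on nonreducing 8% SDS-PAGE with 1 mg/mL gelatin. Gels washed in 2.5% Triton X-100, incubated 18 h at 37 °C in 40 mM Tris-HCl pH 7.4, 200 mM NaCl, 10 mM CaCl2, Coomassie stained; lysis bands quantified by densitometry against untreated enzyme. IC50 taken from activity change versus concentration, saturation set as 100%.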

For data set [3], the system named is Mus musculus. Description: Antiulcerogenic activity in indomethacin-induced gastric ulceration Balb/c mouse model assessed as restoration of intact epithelial layer in stomach at 15 to 25 mg/kg, po administered 30 mins prior to indomethacin challenge measured after 4 hrs by H and E staining based microscopic method. Format: functional, organism-based. In short, it runs like this: (§1)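 Same indomethacin model (80 mg/kg b.w. oral, test agent 15 or 25 mg/kg b.w. oral 30 min prior, sacrifice at 4 h). Stomach pieces fixed in 4% paraformaldehyde, paraffin-embedded, ~5 μm sections H&E stained. Damage index scored blind as percentage of the gastric corpus circumference showing hemorrhage or epithelial disruption; submucosal infiltrating cells and epithelial continuity inspected microscopically.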

Data set [4] relates to Mus musculus. As to the kind of experiment: Toxicity in indomethacin-induced gastric ulceration Balb/c mouse model assessed as alteration in gastric tissue at 15 to 25 mg/kg, po administered 30 mins prior to indomethacin challenge measured after 4 hrs. Format: organism-based. Conditions: in vivo.
Data set [5] has as its system Mus musculus. Description: Antiulcerogenic activity in indomethacin-induced gastric ulceration Balb/c mouse model assessed as decrease in visible gastric hemorrhagic lesions in fundic stomach by measuring ulcer index at 25 mg/kg, po administered 30 mins prior to indomethacin challenge measured after 4 hrs (reference value: 35 +/- 7.5). Format: functional.
The subject of data set [6] is Mus musculus. Description: Antiulcerogenic activity in indomethacin-induced gastric ulceration Balb/c mouse model assessed as infilteration of inflammatory cells at submucosal layer at 15 to 25 mg/kg, po administered 30 mins prior to indomethacin challenge measured after 4 hrs by H and E staining based microscopic method. It counts as functional, organism-based. The essentials:
as §1

Data set [7] addresses T1, Matrix metalloproteinase-9. As to the kind of experiment: Residual activity of recombinant human full length MMP9 at 125 uM preincubated for 1 hr followed by gelatin addition measured after 18 hrs by SDS-PAGE analysis relative to control.
The target in data set [8] is T1, Matrix metalloproteinase-9. Description: Binding affinity to human full length MMP9 assessed as decrease in cotton effects of compound up to 500 uM by CD spectral analysis.
Data set [9] relates to Mus musculus. Description: Antiulcerogenic activity in indomethacin-induced gastric ulceration Balb/c mouse model assessed as gastric damage index at 25 mg/kg, po administered 30 mins prior to indomethacin challenge measured after 4 hrs by H and E staining based microscopic method (reference value: 40 +/- 7). Format: functional. The essentials:
as §1

Data set [10] has as its target T1, Matrix metalloproteinase-9. Description: Residual activity of recombinant human full length MMP9 at 60 uM preincubated for 1 hr followed by gelatin addition measured after 18 hrs by SDS-PAGE analysis relative to control.
The test system of data set [11] is Mus musculus. Description: In vivo inhibition of MMP9 in indomethacin-induced gastric ulceration Balb/c mouse model assessed as reduction in indomethacin-induced ProMMP9 activity in gastric tissue administered orally 30 mins prior to indomethacin challenge measured after 4 hrs by gelatin zymographic method. Format: functional, organism-based. The essentials: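 Gastric tissue from the indomethacin model (test agent orally 15 or 25 mg/kg b.w., 30 min before indomethacin, 4 h) minced at 4 °C in PBS with protease inhibitors, spun 12000g 15 min. PBS extract (70 μg protein/lane, Lowry) run on 8% SDS-PAGE with 1 mg/mL gelatin, nonreducing. Gels washed in 2.5% Triton X-100, incubated 18 h at 37 °C in 40 mM Tris-HCl pH 7.4, 0.2 M NaCl, 10 mM CaCl2, Coomassie stained, densitometry.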

The target of data set [12] is T1, Matrix metalloproteinase-9. Description: Binding affinity to human full length MMP9 by CD spectral analysis. In short, it runs like this:
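Near-UV/visible CD spectra (240−700 nm), 1.0 mm quartz cell, under nitrogen at room temperature in aqueous buffer. Ligand held at 100 μM (from 10 mM methanol stock) while MMP-9 varied 0−333 nM. Kd at half-saturation derived from a double-reciprocal plot of Δθ against MMP-9 concentration.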

In data set [13] the target is T1, Matrix metalloproteinase-9. Description: Residual activity of recombinant human full length MMP9 at 250 uM preincubated for 1 hr followed by gelatin addition measured after 18 hrs by SDS-PAGE analysis relative to control.
Data set [14] concerns Mus musculus. As to the kind of experiment: Antiulcerogenic activity in indomethacin-induced gastric ulceration Balb/c mouse model assessed as decrease in visible gastric hemorrhagic lesions in fundic stomach by measuring ulcer index at 15 mg/kg, po administered 30 mins prior to indomethacin challenge measured after 4 hrs (reference value: 35 +/- 7.5). Format: functional.

Data set [15] relates to Mus musculus. As to the kind of experiment: Antiulcerogenic activity in indomethacin-induced gastric ulceration Balb/c mouse model assessed as gastric damage index at 15 mg/kg, po administered 30 mins prior to indomethacin challenge measured after 4 hrs by H and E staining based microscopic method (reference value: 40 +/- 7). It counts as functional. In short, it runs like this:
as §1

T1 sequence (P14780 whole entry): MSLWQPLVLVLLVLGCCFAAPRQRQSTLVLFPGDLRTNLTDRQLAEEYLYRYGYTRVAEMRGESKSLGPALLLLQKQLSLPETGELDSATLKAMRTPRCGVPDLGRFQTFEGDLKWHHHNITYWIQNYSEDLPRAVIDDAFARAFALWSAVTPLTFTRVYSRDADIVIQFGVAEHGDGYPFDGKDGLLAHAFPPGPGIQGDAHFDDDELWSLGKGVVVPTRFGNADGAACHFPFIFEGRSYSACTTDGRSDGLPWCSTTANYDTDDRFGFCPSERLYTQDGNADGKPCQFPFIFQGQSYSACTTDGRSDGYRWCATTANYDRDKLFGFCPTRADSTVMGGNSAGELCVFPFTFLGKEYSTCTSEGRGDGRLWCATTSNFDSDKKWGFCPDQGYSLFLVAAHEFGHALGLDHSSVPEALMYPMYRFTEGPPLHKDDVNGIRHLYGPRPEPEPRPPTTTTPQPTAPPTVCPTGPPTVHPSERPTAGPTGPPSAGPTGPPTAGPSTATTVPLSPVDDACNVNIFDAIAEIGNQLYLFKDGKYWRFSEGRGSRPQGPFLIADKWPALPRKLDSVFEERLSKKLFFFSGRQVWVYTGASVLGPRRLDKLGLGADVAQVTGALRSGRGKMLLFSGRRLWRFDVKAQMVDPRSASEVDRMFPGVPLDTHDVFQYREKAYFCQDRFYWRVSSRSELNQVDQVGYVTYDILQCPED

For `COc1ccc(-c2oc3cc(O)cc(O)c3c(=O)c2O[C@@H]2O[C@H](CO)[C@@H](O)[C@H](O)[C@H]2O)cc1O`, the Activity entry is “Dose-dependent effect” in data set [1] and “Non-Toxic” in data set [4]. In addition, the IC50 (in general, the point on the concentration scale where inhibition reaches its midpoint) in data set [2] is 50 µM. Moreover, the inhibition entry in data set [2] and in [11] was “Dose-dependent effect” in each case. Also, the outcome in data set [3], in data set [6] and in data set [8] was Active. Besides, the UI in data set [5] is given as 5; in data set [14] it was 8. The values for the residual activity in [7], in data set [10] and in data set [13] were 45%, 60% and 40%, respectively. In addition, the Activity_index is given as 5 in data set [9] and 10 in [15]. In data set [12], the Kd (in general, the constant that tells how readily two partners part at equilibrium) stood at 0.1 µM.
